From ChEMBL document CHEMBL1255381, “Golgicide A reveals essential roles for GBF1 in Golgi assembly and function” (Nat Chem Biol, 2009)
Calls of active or inactive are those of the source.

Legend:
Vero [1] = assay: Inhibition of Arf1 in african green monkey Vero cells assessed as punctate and diffuse distribution of medial-Golgi marker giantin at 10 ug/ml after 1 hr by immunofluorescence method; format: cell-based; settings: Chlorocebus sabaeus
Vero [2] = assay: Inhibition of Arf1 in african green monkey Vero cells overexpressing BIG1 assessed as punctate and diffuse distribution of medial-Golgi marker giantin from golgi at 10 ug/ml after 1 hr by immunofluorescence method; format: cell-based; settings: Chlorocebus sabaeus
Vero [3] = assay: Inhibition of Arf1 in african green monkey Vero cells assessed as rapid AP-1 dispersal from golgi membranes at 10 ug/ml after 5 mins by immunofluorescence method; format: cell-based; settings: Chlorocebus sabaeus
Vero [4] = assay: Inhibition of Arf1 in african green monkey Vero cells assessed as inhibition of StxB-SS retrogade transport from endosomes to TGN at 10 ug/ml by immunofluorescence method; format: cell-based; settings: Chlorocebus sabaeus
Vero [5] = assay: Inhibition of GBF1 in african green monkey Vero cells assessed as punctate and diffuse distribution of medial-Golgi marker giantin […] at 10 uM after 1 hr by immunofluorescence method; format: cell-based; settings: Chlorocebus sabaeus
Vero [6] = assay: Inhibition of GBF1 in african green monkey Vero cells assessed as tubule formation from trans golgi network and endosomes before its dispersal in african green monkey Vero cells at 10 uM after 1 hr by immunofluorescence method; format: cell-based; settings: Chlorocebus sabaeus
Vero [7] = assay: Inhibition of Arf1 in african green monkey Vero cells assessed as tubule formation from trans golgi network and endosomes before its dispersal at 10 ug/ml after 1 hr by immunofluorescence method; format: cell-based; settings: Chlorocebus sabaeus
Vero [8] = assay: Restoration of Arf1-GTP levels in african green monkey Vero cells expressing GBF1-M832L mutant at 10 ug/ml after 1 hr; format: cell-based; settings: Chlorocebus sabaeus
Vero [9] = assay: Inhibition of GBF1 QNV deleted mutant in african green monkey Vero cells assessed as effect on change in golgi morphology at 10 uM after 1 hr by immunofluorescence method; format: cell-based; settings: Chlorocebus sabaeus
Vero [10] = assay: Inhibition of Arf1 in african green monkey Vero cells assessed as rapid COPI redistribution from golgi at 10 ug/ml after 5 mins by immunofluorescence method; format: cell-based; settings: Chlorocebus sabaeus
Vero [11] = assay: Inhibition of Arf1 in african green monkey Vero cells expressing GBF1 QNV deleted mutant assessed as effect on change in golgi morphology at 10 ug/ml after 1 hr by immunofluorescence method; format: cell-based; settings: Chlorocebus sabaeus
Vero [12] = assay: Induction of GBF1 in african green monkey Vero cells assessed as punctate and diffuse distribution of cis-Golgi marker GM130 from TGN at 10 uM after 1 hr by immunofluorescence method; format: cell-based; settings: Chlorocebus sabaeus
Vero [13] = assay: Inhibition of GBF1 QNV to AAA mutant in african green monkey Vero cells assessed as effect on change in golgi morphology at 10 uM after 1 hr by immunofluorescence method; format: cell-based; settings: Chlorocebus sabaeus
Vero [14] = assay: Inhibition of Arf1 in african green monkey Vero cells expressing GBF1-M832L mutant assessed as inhibition of StxB-SS retrogade transport from endosomes to TGN in african green monkey Vero cells at 10 ug/ml by immunofluorescence method; format: cell-based; settings: Chlorocebus sabaeus
Vero [15] = assay: Inhibition of Arf1 in african green monkey Vero cells assessed as rapid GGA3 dispersal from trans golgi network at 10 ug/ml after 5 mins by immunofluorescence method; format: cell-based; settings: Chlorocebus sabaeus
Vero [16] = assay: Inhibition of GBF1 in african green monkey Vero cells assessed as inhibition of StxB-SS retrogade transport from endosomes to TGN at 10 uM by immunofluorescence method; format: cell-based; settings: Chlorocebus sabaeus
Vero [17] = assay: Inhibition of Arf1 in african green monkey Vero cells assessed as giantin positive punctate structures in contact with Sec31-positive ER exit site at 10 ug/ml after 1 hr by immunofluorescence method; format: cell-based; settings: Chlorocebus sabaeus
How it was run: (§1)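 Vero cells given BFA 10 μg/ml or compound 10 μM for 60 min, fixed, co-stained for giantin and ER exit site marker Sec31; giantin puncta relative to ERES scored by immunofluorescence.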

Vero [18] = assay: Inhibition of Arf1 in african green monkey Vero cells assessed as punctate and diffuse distribution of cis-Golgi marker GM130 at 10 ug/ml after 1 hr by immunofluorescence method; format: cell-based; settings: Chlorocebus sabaeus
Vero [19] = assay: Inhibition of Arf1 in african green monkey Vero cells expressing GBF1 QNV to AAA mutant assessed as effect on change in golgi morphology at 10 ug/ml after 1 hr by immunofluorescence method; format: cell-based; settings: Chlorocebus sabaeus
Vero [20] = assay: Inhibition of Arf1 in african green monkey Vero cells assessed as decrease in Arf1-GTP levels at 10 ug/ml after 1 hr; format: cell-based; settings: Chlorocebus sabaeus
How it was run: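 Vero cells transduced with adenoviral Arf1-V5, alone or with GBF1-ML-HA; next day reseeded, then 45 min at 37°C with medium, BFA 10 µg/ml or compound 10 μM. Lysates pulled down with GGA3 VHS-GAT-GST on glutathione agarose, 30 min 4°C; Arf1-GTP by anti-V5 Western, band densitometry, duplicate experiments averaged.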

Vero [21] = assay: Inhibition of GBF1 in african green monkey Vero cells assessed as colocalization with ERGIC-53 marker in ER-golgi intermediate compartment by immunofluorescence method; format: cell-based; settings: Chlorocebus sabaeus
Vero [22] = assay: Inhibition of GBF1-M832L mutant in african green monkey Vero cells assessed as colocalization of tsVSVG-GFP with […] at 10 uM by immunofluorescence method; format: cell-based; settings: Chlorocebus sabaeus
Vero [23] = assay: Effect on depolymerization of actin microfilaments in african green monkey Vero cells at 10 uM after 30 mins by immunofluorescence method; format: functional, cell-based; settings: Chlorocebus sabaeus
How it was run: (§2)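 Vero cells (DMEM, 10% FCS, 1% nonessential amino acids, 37°C, 5% CO2) exposed 30 min at 37°C to compound, DMSO, nocodazole or cytochalasin B; fixed and immunostained for microtubules or actin; scored by immunofluorescence microscopy.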

Vero [24] = assay: Inhibition of GBF1 mediated NPY-GFP secretion in african green monkey Vero cells at 10 uM by immunofluorescence method; format: cell-based; settings: Chlorocebus sabaeus
Vero [25] = assay: Inhibition of GBF1 M832L mutant in african green monkey Vero cells assessed as effect on GM130 localization from golgi at 100 uM by immunofluorescence method; format: cell-based; settings: Chlorocebus sabaeus
Vero [26] = assay: Inhibition of GBF1 R843A mutant in african green monkey Vero cells mutant assessed as effect on change in golgi morphology at 10 uM after 1 hr by immunofluorescence method; format: cell-based; settings: Chlorocebus sabaeus
How it was run: (§3)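 Vero cells transiently transfected (Lipofectamine 2000) with HA-tagged GBF1 wild type or R843A, K844A, Q845A or N846A mutant; after 36 h exposed 60 min to compound 10 μM, fixed, stained anti-HA and anti-giantin; Golgi morphology scored in expressing cells.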

Vero [27] = assay: Inhibition of GBF1 in african green monkey Vero cells assessed as Arf1 activation at 10 uM after 1 hr; format: cell-based; settings: Chlorocebus sabaeus
Vero [28] = assay: Inhibition of GBF1 in african green monkey Vero cells assessed as rapid AP-1 dispersal from golgi membranes at 10 uM after 5 mins by immunofluorescence method; format: cell-based; settings: Chlorocebus sabaeus
Vero [29] = assay: Inhibition of GBF1-M832L mutant in african green monkey Vero cells assessed as tsVSVG-GFP transport to plasma membrane at 10 uM by immunofluorescence method; format: cell-based; settings: Chlorocebus sabaeus
How it was run: (§4)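 Vero cells co-transfected with tsVSVG-GFP (ts045) and optionally GBF1-HA WT or M832L; held 12-16 h at 42°C for ER arrest, then cycloheximide 100 µg/ml plus compound 10 µM or BFA 10 µg/ml, shifted to 32°C for various times (up to 4 h); fixed, anti-HA stained, transport imaged.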

Vero [30] = assay: cells; format: functional, cell-based; settings: Chlorocebus sabaeus, 0.5 h
Vero [31] = assay: Inhibition of GBF1 in african green monkey Vero cells assessed as induction of betaCOP dispersal from golgi membranes at 10 uM after 5 mins by immunofluorescence method; format: cell-based; settings: Chlorocebus sabaeus
Vero [32] = assay: Inhibition of GBF1-M832L mutant in african green monkey Vero cells assessed as Arf1 activation at 10 uM after 1 hr; format: cell-based; settings: Chlorocebus sabaeus
Vero [33] = assay: Inhibition of GBF1 K844A mutant in african green monkey Vero cells mutant assessed as effect on change in golgi morphology at 10 uM after 1 hr by immunofluorescence method; format: cell-based; settings: Chlorocebus sabaeus; how it was run: as §3
Vero [34] = assay: Inhibition of GBF1 in african green monkey Vero cells assessed as rapid COPI redistribution from golgi at 10 uM after 5 mins by immunofluorescence method; format: cell-based; settings: Chlorocebus sabaeus
Vero [35] = assay: Inhibition of GBF1 Q845A mutant in african green monkey Vero cells mutant assessed as effect on change in golgi morphology at 10 uM after 1 hr by immunofluorescence method; format: cell-based; settings: Chlorocebus sabaeus; how it was run: as §3
Vero [36] = assay: Effect on transit of transferrin through endocytic and recycling pathway in african green monkey Vero cells at 10 uM after 1 hr by immunofluorescence method; format: functional, cell-based; settings: Chlorocebus sabaeus
Vero [37] = assay: Inhibition of GBF1 in african green monkey Vero cells overexpressing BIG1 assessed as distribution of trans-Golgi marker TGN46 from TGN at 10 uM after 1 hr by immunofluorescence method; format: cell-based; settings: Chlorocebus sabaeus
Vero [38] = assay: Inhibition of GBF1 in african green monkey Vero cells assessed as tsVSVG-GFP transport to plasma membrane at 10 uM by immunofluorescence method; format: cell-based; settings: Chlorocebus sabaeus; how it was run: as §4
Vero [39] = assay: Inhibition of GBF1-M832L mutant mediated NPY-GFP secretion in african green monkey Vero cells at 10 uM by immunofluorescence method; format: cell-based; settings: Chlorocebus sabaeus
MDCK [40] = assay: Induction of betaCOP distribution from golgi membranes in MDCK cells at 10 uM after 1 hr by immunofluorescence method; format: functional, cell-based; settings: Canis lupus familiaris
How it was run: (§5)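 MDCK cells (EMEM, 10% FCS) and Vero cells, untreated or given compound 10 μM for 1 h; fixed and immunostained for βCOP and Golgi markers; distribution compared by immunofluorescence.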

Vero [41] = assay: Inhibition of GBF1 in african green monkey Vero cells assessed as giantin positive punctate structures in contact with Sec31-positive ER exit site at 10 uM after 1 hr by immunofluorescence method; format: cell-based; settings: Chlorocebus sabaeus; how it was run: as §1
Vero [42] = assay: Effect on BIG1 distribution from golgi in african green monkey Vero cells by immunofluorescence method; format: functional, cell-based; settings: Chlorocebus sabaeus
Vero [43] = assay: Inhibition of GBF1 M832L mutant in african green monkey Vero cells assessed as effect on betaCOP localization from golgi at 100 uM by immunofluorescence method; format: cell-based; settings: Chlorocebus sabaeus
Vero [44] = assay: Inhibition of GBF1 N846A mutant in african green monkey Vero cells mutant assessed as effect on change in golgi morphology at 10 uM after 1 hr by immunofluorescence method; format: cell-based; settings: Chlorocebus sabaeus; how it was run: as §3
MDCK [45] = assay: Effect on golgi morphology in MDCK cells at 10 uM after 1 hr by immunofluorescence method; format: functional, cell-based; settings: Canis lupus familiaris; how it was run: as §5
Vero [46] = assay: Inhibition of GBF1 in african green monkey Vero cells assessed as colocalization of tsVSVG-GFP with […] at 10 uM by immunofluorescence method; format: cell-based; settings: Chlorocebus sabaeus
Vero [47] = assay: Inhibition of GBF1 in african green monkey Vero cells assessed as rapid GGA3 dispersal from trans golgi network at 10 uM after 5 mins by immunofluorescence method; format: cell-based; settings: Chlorocebus sabaeus
Vero [48] = assay: Inhibition of GBF1 M832L in african green monkey Vero cells assessed as inhibition of StxB-SS retrogade transport from endosomes to TGN at 10 uM by immunofluorescence method; format: cell-based; settings: Chlorocebus sabaeus
Vero [49] = assay: Effect on BIG2 distribution from golgi in african green monkey Vero cells by immunofluorescence method; format: functional, cell-based; settings: Chlorocebus sabaeus
Vero [50] = assay: Inhibition of GBF1 M832L mutant in african green monkey Vero cells assessed as effect on TGN46 localization from golgi at 100 uM by immunofluorescence method; format: cell-based; settings: Chlorocebus sabaeus
Vero [51] = assay: Inhibition of GBF1 in african green monkey Vero cells overexpressing BIG1 assessed as punctate and diffuse distribution of medial-Golgi marker giantin from golgi at 10 uM after 1 hr by immunofluorescence method; format: cell-based; settings: Chlorocebus sabaeus
Vero [52] = assay: Effect on disruption of microtubules in african green monkey Vero cells at 10 uM after 30 mins by immunofluorescence method; format: functional, cell-based; settings: Chlorocebus sabaeus; how it was run: as §2

C[C@H]1CCC/C=C/[C@@H]2C[C@H](O)C[C@H]2[C@H](O)/C=C/C(=O)O1
inactive: inhibition (Vero [2]) | inhibition (Vero [6]) | Activity (Vero [8]) | inhibition (Vero [11]) | inhibition (Vero [14]) | inhibition (Vero [19])
active: inhibition (Vero [1]) | inhibition (Vero [3]) | inhibition (Vero [4]) | inhibition (Vero [5]) | inhibition (Vero [7]) | inhibition (Vero [9]) | inhibition (Vero [10]) | Activity (Vero [12]) | inhibition (Vero [13]) | inhibition (Vero [15]) | inhibition (Vero [16]) | inhibition (Vero [17]) | inhibition (Vero [18]) | inhibition (Vero [20])

Fc1cc(F)c2c(c1)[C@H]1C=CC[C@H]1C(c1cccnc1)N2 (some centres undefined) [GOLGICIDE A]
inactive: inhibition (Vero [22]) | Activity (Vero [23]) | inhibition (Vero [25]) | inhibition (Vero [26]) | inhibition (Vero [28]) | inhibition (Vero [29]) | inhibition (Vero [32]) | inhibition (Vero [33]) | inhibition (Vero [35]) | Activity (Vero [36]) | inhibition (Vero [37]) | inhibition (Vero [39]) | Activity (MDCK [40]) | Activity (Vero [42]) | inhibition (Vero [43]) | inhibition (Vero [44]) | Activity (MDCK [45]) | inhibition (Vero [47]) | Activity (Vero [49]) | inhibition (Vero [50]) | inhibition (Vero [51]) | Activity (Vero [52])
3.3 µM: IC50 (Vero [30])
active: inhibition (Vero [21]) | inhibition (Vero [1]) | inhibition (Vero [24]) | inhibition (Vero [4]) | inhibition (Vero [5]) | inhibition (Vero [31]) | inhibition (Vero [34]) | Activity (Vero [12]) | inhibition (Vero [38]) | inhibition (Vero [41]) | inhibition (Vero [16]) | inhibition (Vero [17]) | inhibition (Vero [46]) | inhibition (Vero [48])
75%: inhibition (Vero [20])
34%: inhibition (Vero [27])
